{"source": "ChEMBL document CHEMBL3526071", "about": "“Predicting phenolic acid absorption in Caco-2 cells: a theoretical permeability model and mechanistic study” (Drug Metab Dispos, 2012)", "key": {"[1]": {"experiment": "Apparent permeability across human Caco2 cells with high TEER resistance at 500 uM after 1 hr by HPLC-DAD analysis", "assay_type": "ADME, cell-based", "conditions": "Caco-2", "in_short": "(§1)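 Caco-2 (passages 30–50) seeded at 6 × 10^4 cells/cm2 on 0.4-μm polycarbonate Transwell inserts and grown 21 days. Monolayer resistance varied by 15-min preincubation in HBSS pH 7.4 with 18 μM or 3.6 mM CaCl2. 500 μM compound added apically in HBSS at the same CaCl2. 1 h, 37°C, no stirring. TEER measured before and after, corrected for cell-free insert. Receiver quantified by HPLC-DAD. n = 3.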"}, "[2]": {"experiment": "Efflux ratio of apparent permeability from basolateral to apical side over apical to basolateral side in human Caco2 cells at 500 uM after 1 hr by HPLC-DAD analysis", "assay_type": "ADME, cell-based", "conditions": "Caco-2"}, "[3]": {"experiment": "Apparent permeability across human Caco2 cells with low TEER resistance at 500 uM after 1 hr by HPLC-DAD analysis", "assay_type": "ADME, cell-based", "conditions": "Caco-2", "in_short": "as §1"}, "[4]": {"experiment": "Apparent permeability from basolateral to apical side in human Caco2 cells at 500 uM at pH 7.4 after 1 hr by HPLC-DAD analysis", "assay_type": "ADME, cell-based", "conditions": "Caco-2, pH 7.4", "in_short": "(§2)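 Differentiated Caco-2 monolayers after 21+ days on Transwells, equilibrated 15 min in HBSS with 1.8 mM CaCl2, pH 7.4. 500 μM compound (from DMSO stock) in the donor, apical or basal. Both sides pH 7.4. 1 h at 37°C, 5% CO2. Receiver measured by HPLC-DAD with recovery correction. Papp calculated from receiver amount over time versus initial donor amount. Mean ± S.D., n = 3.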"}, "[5]": {"experiment": "1-Octanol-water distribution coefficient, log D of the compound at pH 7.4 by shake flask method", "assay_type": "physicochemical"}, "[6]": {"experiment": "Apparent permeability from apical to basolateral side in human Caco2 cells at 500 uM at pH 7.4 after 1 hr by HPLC-DAD analysis", "assay_type": "ADME, cell-based", "conditions": "Caco-2, pH 7.4", "in_short": "as §2"}, "[7]": {"experiment": "1-Octanol-water distribution coefficient, log D of the compound at pH 7.4", "assay_type": "physicochemical"}, "[8]": {"experiment": "Oral bioavailability in human", "assay_type": "ADME, organism-based", "conditions": "in vivo"}, "[9]": {"conditions": "1-octanol/water, read-out: logD"}}, "note": "Where a SMILES comes first, the peptide text is derived from it."}
{"smiles": "O=C(/C=C/c1ccc(O)c(O)c1)O[C@@H]1C[C@](O)(C(=O)O)C[C@@H](OC(=O)/C=C/c2ccc(O)c(O)c2)[C@H]1O", "values": [{"measurement": "Papp at 1 h, 500 µM", "setting": "[1]", "value": 0.05, "unit": "×10⁻⁶ cm/s"}, {"measurement": "efflux ratio at 1 h, 500 µM", "setting": "[2]", "value": 5.4}, {"measurement": "Papp at 1 h, 500 µM", "setting": "[3]", "value": 0.68, "unit": "×10⁻⁶ cm/s"}, {"measurement": "Papp B→A at 1 h, 500 µM", "setting": "[4]", "value": 0.72, "unit": "×10⁻⁶ cm/s"}, {"measurement": "logD", "setting": "[5]", "value": -1.04}, {"measurement": "Papp A→B at 1 h, 500 µM", "setting": "[6]", "value": 0.14, "unit": "×10⁻⁶ cm/s"}]}
{"smiles": "CC(C)(C)S(=O)(=O)C[C@@H](Cc1ccccc1)C(=O)N[C@@H](Cc1cnc[nH]1)C(=O)N[C@@H](CC1CCCCC1)[C@@H](O)[C@@H](O)C1CC1", "values": [{"measurement": "logD", "setting": "[7]; [9]", "value": 2.75}]}
{"smiles": "COc1ccc(/C=C/C(=O)O)cc1OC", "values": [{"measurement": "efflux ratio at 1 h, 500 µM", "setting": "[2]", "value": 1.1}, {"measurement": "Papp B→A at 1 h, 500 µM", "setting": "[4]", "value": 21.7, "unit": "×10⁻⁶ cm/s"}, {"measurement": "logD", "setting": "[5]", "value": -1.01}, {"measurement": "Papp A→B at 1 h, 500 µM", "setting": "[6]", "value": 19.9, "unit": "×10⁻⁶ cm/s"}]}
{"smiles": "CSc1ccc2ncn(/C=C/C(=O)O)c(=O)c2c1", "values": [{"measurement": "logD", "setting": "[7]; [9]", "value": -1.05}]}
{"smiles": "COc1cc(/C=C/C(=O)O[C@@H]2C[C@](O)(C(=O)O)C[C@@H](O)[C@H]2O)ccc1O", "values": [{"measurement": "Papp at 1 h, 500 µM", "setting": "[1]", "value": 0.31, "unit": "×10⁻⁶ cm/s"}, {"measurement": "efflux ratio at 1 h, 500 µM", "setting": "[2]", "value": 1.1}, {"measurement": "Papp at 1 h, 500 µM", "setting": "[3]", "value": 1.7, "unit": "×10⁻⁶ cm/s"}, {"measurement": "Papp B→A at 1 h, 500 µM", "setting": "[4]", "value": 0.28, "unit": "×10⁻⁶ cm/s"}, {"measurement": "logD", "setting": "[5]", "value": -2.79}, {"measurement": "Papp A→B at 1 h, 500 µM", "setting": "[6]", "value": 0.25, "unit": "×10⁻⁶ cm/s"}]}
{"smiles": "C=CCc1ccccc1OCC(O)CNC(C)C", "note": "(centres undefined) [ALPRENOLOL]", "values": [{"measurement": "logD", "setting": "[5]", "value": 1.08}]}
{"smiles": "Cc1c(N(C)C)c(=O)n(-c2ccccc2)n1C", "note": "[AMINOPYRINE]", "values": [{"measurement": "bioavailability", "setting": "[8]", "value": 100, "unit": "%"}]}
{"smiles": "CC(=O)Oc1ccccc1C(=O)O", "note": "[ASPIRIN]", "values": [{"measurement": "bioavailability", "setting": "[8]", "value": 100, "unit": "%"}]}
{"smiles": "O=C(O)/C=C/c1ccc(O)c(O)c1", "note": "[CAFFEIC ACID]", "values": [{"measurement": "Papp B→A at 1 h, 500 µM", "setting": "[4]", "value": 1.7, "unit": "×10⁻⁶ cm/s"}, {"measurement": "Papp A→B at 1 h, 500 µM", "setting": "[6]", "value": 1.4, "unit": "×10⁻⁶ cm/s"}]}
{"smiles": "O=C(/C=C/c1ccc(O)c(O)c1)O[C@@H]1C[C@](O)(C(=O)O)C[C@@H](O)[C@H]1O", "note": "[CHLOROGENIC ACID]", "values": [{"measurement": "Papp at 1 h, 500 µM", "setting": "[1]", "value": 0.25, "unit": "×10⁻⁶ cm/s"}, {"measurement": "Papp at 1 h, 500 µM", "setting": "[3]", "value": 0.77, "unit": "×10⁻⁶ cm/s"}, {"measurement": "Papp B→A at 1 h, 500 µM", "setting": "[4]", "value": 0.33, "unit": "×10⁻⁶ cm/s"}, {"measurement": "logD", "setting": "[5]", "value": -3.05}, {"measurement": "Papp A→B at 1 h, 500 µM", "setting": "[6]", "value": 0.38, "unit": "×10⁻⁶ cm/s"}]}
{"smiles": "CN/C(=N/CCSCc1nc[nH]c1C)NC#N", "note": "[CIMETIDINE]", "values": [{"measurement": "logD", "setting": "[7]; [9]", "value": -0.4}]}
{"smiles": "OC[C@H]1OC(O)[C@H](O)[C@@H](O)[C@@H]1O", "note": "(some centres undefined) [DEXTROSE]", "values": [{"measurement": "logD", "setting": "[7]; [9]", "value": -2.83}]}
{"smiles": "CNC[C@H](O)c1ccc(O)c(O)c1", "note": "[EPINEPHRINE]", "values": [{"measurement": "logD", "setting": "[7]; [9]", "value": -2.59}]}
{"smiles": "CCOC(=O)C1=C(C)NC(C)=C(C(=O)OC)C1c1cccc(Cl)c1Cl", "note": "(centres undefined) [FELODIPINE]", "values": [{"measurement": "logD", "setting": "[7]; octanol/water", "value": 3.48}]}
{"smiles": "COc1cc(/C=C/C(=O)O)ccc1O", "note": "[FERULATE]", "values": [{"measurement": "Papp at 1 h, 500 µM", "setting": "[1]", "value": 10.8, "unit": "×10⁻⁶ cm/s"}, {"measurement": "efflux ratio at 1 h, 500 µM", "setting": "[2]", "value": 1}, {"measurement": "Papp at 1 h, 500 µM", "setting": "[3]", "value": 11.2, "unit": "×10⁻⁶ cm/s"}, {"measurement": "Papp B→A at 1 h, 500 µM", "setting": "[4]", "value": 10.2, "unit": "×10⁻⁶ cm/s"}, {"measurement": "logD", "setting": "[5]", "value": -1.19}, {"measurement": "Papp A→B at 1 h, 500 µM", "setting": "[6]", "value": 10, "unit": "×10⁻⁶ cm/s"}]}
{"smiles": "CC(C)n1c(/C=C/C(O)CC(O)CC(=O)O)c(-c2ccc(F)cc2)c2ccccc21", "note": "(centres undefined) [FLUVASTATIN]", "values": [{"measurement": "logD", "setting": "[7]; [9]", "value": 1.09}]}
{"smiles": "NCC(=O)N1CCC[C@H]1C(=O)O", "note": "[GLYCYL PROLINE] (H-Gly-Pro-OH)", "values": [{"measurement": "logD", "setting": "[7]; [9]", "value": -3.32}]}
{"smiles": "COC1=CC(=O)C[C@@H](C)[C@]12Oc1c(Cl)c(OC)cc(OC)c1C2=O", "note": "[GRISEOFULVIN]", "values": [{"measurement": "logD", "setting": "[7]; [9]", "value": 2.47}]}
{"smiles": "N=C(N)NCC1COc2ccccc2O1", "note": "(centres undefined) [GUANOXAN]", "values": [{"measurement": "logD", "setting": "[7]; [9]", "value": -0.83}]}
{"smiles": "N[C@@H](Cc1ccc(O)c(O)c1)C(=O)O", "note": "[LEVODOPA]", "values": [{"measurement": "logD", "setting": "[7]; octanol/water", "value": -1.22}]}
{"smiles": "OC[C@@H](O)[C@@H](O)[C@H](O)[C@H](O)CO", "note": "[MANNITOL]", "values": [{"measurement": "logD", "setting": "[7]; [9]", "value": -3.1}, {"measurement": "bioavailability", "setting": "[8]", "value": 16, "unit": "%"}]}
{"smiles": "COCCc1ccc(OCC(O)CNC(C)C)cc1", "note": "(centres undefined) [METOPROLOL]", "values": [{"measurement": "logD", "setting": "[5]", "value": -0.24}]}
{"smiles": "COCC(=O)O[C@]1(CCN(C)CCCc2nc3ccccc3[nH]2)CCc2cc(F)ccc2[C@@H]1C(C)C", "note": "[MIBEFRADIL]", "values": [{"measurement": "logD", "setting": "[7]; octanol/water", "value": 3.66}]}
{"smiles": "Cc1ccnc2c1NC(=O)c1cccnc1N2C1CC1", "note": "[NEVIRAPINE]", "values": [{"measurement": "logD", "setting": "[7]; [9]", "value": 1.81}, {"measurement": "bioavailability", "setting": "[8]", "value": "> 90", "unit": "%"}]}
{"smiles": "O=C1NC(=O)C(c2ccccc2)(c2ccccc2)N1", "note": "[PHENYTOIN]", "values": [{"measurement": "logD", "setting": "[7]; [9]", "value": 2.5}]}
{"smiles": "CN1C(C(=O)Nc2ccccn2)=C(O)c2ccccc2S1(=O)=O", "note": "[PIROXICAM]", "values": [{"measurement": "logD", "setting": "[7]; [9]", "value": 0}]}
{"smiles": "CC(=O)Nc1ccc(OCC(O)CNC(C)C)cc1", "note": "(centres undefined) [PRACTOLOL]", "values": [{"measurement": "logD", "setting": "[7]; [9]", "value": -1.4}]}
{"smiles": "COC(=O)c1ccccc1-c1c2ccc(=N)cc-2oc2cc(N)ccc12", "note": "[RHODAMINE123]", "values": [{"measurement": "logD", "setting": "[7]; [9]", "value": 0.53}]}
{"smiles": "O=C(O)c1ccccc1O", "note": "[SALICYLIC ACID]", "values": [{"measurement": "logD", "setting": "[7]; [9]", "value": -1.44}, {"measurement": "logD", "setting": "[5]", "value": -2.34}, {"measurement": "bioavailability", "setting": "[8]", "value": 100, "unit": "%"}]}
{"smiles": "CC(C)(C)NCC(O)COc1ccc(NC(=O)NC2CCCCC2)cc1", "note": "(centres undefined) [TALINOLOL]", "values": [{"measurement": "logD", "setting": "[7]; [9]", "value": 1.1}, {"measurement": "bioavailability", "setting": "[8]", "value": 55, "unit": "%"}]}
{"smiles": "CC(=O)CC(c1ccccc1)c1c(O)c2ccccc2oc1=O", "note": "(centres undefined) [WARFARIN]", "values": [{"measurement": "logD", "setting": "[7]; [9]", "value": 0.9}]}
